Here are results for 12 compounds from ChEMBL document CHEMBL1759840, “2,3-Substituted quinoxalin-6-amine analogs as antiproliferatives: a structure-activity relationship study” (2011).

Calls of active or inactive are those of the source. No cut-off for these calls is given here.

In assay [1] the test system is MDA-MB-231. In words: Growth inhibition of human MDA-MB-231 cells after 72 hrs by alamar blue assay. It is filed as functional. The following applies: MDA-MB-231, 72 h. (The colour change of resazurin is a common sign of viable cells or microbes.)
Assay [2] relates to U2OS. In words: Growth inhibition of human U2OS cells at 20 uM after 72 hrs by alamar blue assay. The conditions noted are these: for inhibition of growth at 20 µM: read-out: GI. It is filed as functional. Summed up:
(§1)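 Single-concentration screen at 20 μM with 72 h exposure across a panel of cancer lines: lung A549, pancreatic AsPC1, colon HT29, breast MDA-MB-231, prostate PC3, ovarian SKOV3 and bone U2OS. Growth inhibition read after 72 h.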

Assay [3] concerns ASPC1. Nature of the assay: Growth inhibition of human AsPC1 cells after 72 hrs by alamar blue assay. It is filed as functional. The conditions noted are these: ASPC1, 72 h.
Assay [4] relates to SK-OV-3. Nature of the assay: Growth inhibition of human SKOV3 cells after 72 hrs by alamar blue assay. It is filed as functional. The conditions noted are these: SK-OV-3, 72 h.
Assay [5] concerns HeLa. In words: Induction of Mcl-1 dependent apoptosis in doxycycline-stimulated human HeLa cells assessed as condensed nuclei for 12 hrs using Hoechst dye. It is filed as functional, cell-based.
Assay [6] relates to HT-29. Nature of the assay: Growth inhibition of human HT-29 cells after 72 hrs by alamar blue assay. It is filed as functional. The conditions noted are these: HT-29, 72 h.
The subject of assay [7] is PC-3. In words: Growth inhibition of human PC3 cells after 72 hrs by alamar blue assay. It is filed as functional. The conditions noted are these: PC-3, 72 h.
Assay [8] relates to U2OS. In words: Growth inhibition of human U2OS cells after 72 hrs by alamar blue assay. It is filed as functional.
The subject of assay [9] is MDA-MB-231. In words: Growth inhibition of human MDA-MB-231 cells at 20 uM after 72 hrs by alamar blue assay. The following applies: for inhibition of growth at 20 µM: MDA-MB-231, 72 h, read-out: GI. It is filed as functional. Summed up:
as §1

The subject of assay [10] is SK-OV-3. In words: Growth inhibition of human SKOV3 cells at 20 uM after 72 hrs by alamar blue assay. It is filed as functional. The following applies: for inhibition of growth at 20 µM: SK-OV-3, 72 h, read-out: GI. In outline:
as §1

In assay [11] the test system is A549. Nature of the assay: Growth inhibition of human A549 cells after 72 hrs by alamar blue assay. It is filed as functional. The following applies: A549, 72 h.
The subject of assay [12] is MDA-MB-231. In words: Induction of apoptosis in human MDA-MB-231 cells assessed as increase in caspase 3/7 activity at 20 uM after 1 hr by luminescence assay. It is filed as functional, cell-based. In outline: (§2)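 Caspase 3/7 induction was followed over time, up to 72 h, in MDA-MB-231 and PC3 cells, with etoposide as positive control.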
The test system of assay [13] is PC-3. In words: Growth inhibition of human PC3 cells at 20 uM after 72 hrs by alamar blue assay. It is filed as functional. The following applies: for inhibition of growth at 20 µM: PC-3, 72 h, read-out: GI. Summed up: as §1
For assay [14], the system named is HeLa. Nature of the assay: Induction of apoptosis in human HeLa cells overexpressing Bad3SA assessed as increase in caspase 3/7 activity at 20 uM after 1 hr by luminescence assay. It is filed as functional, cell-based.
In assay [15] the test system is ASPC1. In words: Growth inhibition of human AsPC1 cells at 20 uM after 72 hrs by alamar blue assay. It is filed as functional. The following applies: for inhibition of growth at 20 µM: ASPC1, 72 h, read-out: GI. In outline: as §1
The test system of assay [16] is A549. Nature of the assay: Growth inhibition of human A549 cells at 20 uM after 72 hrs by alamar blue assay. The conditions noted are these: for inhibition of growth at 20 µM: A549, 72 h, read-out: GI. It is filed as functional. In outline:
as §1

Assay [17] concerns PC-3. In words: Induction of apoptosis in human PC3 cells assessed as increase in caspase 3/7 activity at 20 uM after 1 hr by luminescence assay. It is filed as functional, cell-based. Summed up: as §2
Assay [18] has as its system HeLa. Nature of the assay: Induction of apoptosis in human HeLa cells overexpressing Bad3SA assessed as PARP cleavage at 20 uM by Western blotting. It is filed as functional, cell-based. A general note: In western blotting, separated proteins are transferred to a membrane and probed.
The test system of assay [19] is HT-29. In words: Growth inhibition of human HT-29 cells at 20 uM after 72 hrs by alamar blue assay. It is filed as functional. The following applies: for inhibition of growth at 20 µM: HT-29, 72 h, read-out: GI. Summed up: as §1

Take `O=C(Nc1ccc(Br)cc1)Nc1ccc2nc(-c3ccco3)c(-c3ccco3)nc2c1`: the GI50 – broadly, the concentration giving 50% growth inhibition – in the assay on MDA-MB-231 [1] was 8.4 µM; with ASPC1 [3], 17.3 µM; with SK-OV-3 [4] it was 16.8 µM; with HT-29 [6] it was 12.1 µM; with PC-3 [7], 5.9 µM; in the assay on U2OS [8] it was 10.8 µM. Halving of growth in the assay with A549 [11] (GI50) required 6.4 µM. Further, the inhibition of growth at 20 µM was more than 100% in the assay with U2OS [2]; more than 100% in the assay with MDA-MB-231 [9]; 94.9% with SK-OV-3 [10]; more than 100% in the assay on PC-3 [13]; more than 100% in the assay on ASPC1 [15]; more than 100% in the assay with A549 [16]. Moreover, the inhibition of growth at 20 µM in the assay with HT-29 [19] worked out at 88.6%. Besides, the Activity result with HeLa [5] was “Dose-dependent effect”. The result in the assay with MDA-MB-231 [12], in the assay with HeLa [14], in the assay with PC-3 [17] and with HeLa [18] was Active.

On to `O=C(Nc1ccc(Cl)cc1)Nc1ccc2nc(-c3ccco3)c(-c3ccco3)nc2c1`, for which the inhibition of growth at 20 µM in the assay on U2OS [2] is 87.4%; in the assay on MDA-MB-231 [9], 92.5%; in the assay with SK-OV-3 [10] it was 55.8%; with PC-3 [13], 86.4%; in the assay on ASPC1 [15], 81.1%; in the assay with A549 [16] it was 99.2%. For the same compound, the inhibition of growth at 20 µM in the assay on HT-29 [19] amounted to 86.3%.

For `O=C(Nc1ccc2nc(-c3ccco3)c(-c3ccco3)nc2c1)N1CCCC1`, the inhibition of growth at 20 µM in the assay on U2OS [2] is 46.5%; in the assay with MDA-MB-231 [9], 18.2%; in the assay with SK-OV-3 [10], 16.9%; in the assay on PC-3 [13], 53.1%; in the assay with ASPC1 [15], 11.6%; in the assay on A549 [16], 23.3%. In addition, in the assay with HT-29 [19], the inhibition of growth at 20 µM is 16.7%.

For the compound `O=[N+]([O-])c1ccc(NC(=S)Nc2ccc3nc(-c4ccccc4)c(-c4ccccc4)nc3c2)cc1`, the inhibition of growth at 20 µM stood at 76.1% in the assay on U2OS [2]; 72.6% in the assay with MDA-MB-231 [9]; 55.8% with SK-OV-3 [10]; 81% with PC-3 [13]; 55.5% in the assay with ASPC1 [15]; 16.6% in the assay on A549 [16]. Also, the inhibition of growth at 20 µM with HT-29 [19] came out at 81.2%.

Regarding `O=C(Nc1ccccc1)Nc1ccc2nc(-c3cccs3)c(-c3cccs3)nc2c1`, the “growth inhibition (GI)” value with U2OS [2], in the assay with MDA-MB-231 [9], with SK-OV-3 [10], with PC-3 [13], with ASPC1 [15] and with A549 [16] was “inactive” throughout. For the same compound, the “growth inhibition (GI)” value in the assay on HT-29 [19] is “inactive”.

Take `O=C(Nc1ccc2nc(-c3ccco3)c(-c3ccco3)nc2c1)NN1CCC(Cc2ccccc2)CC1`: the inhibition of growth at 20 µM with U2OS [2] was 80.3%; in the assay on MDA-MB-231 [9] it was 90.8%; in the assay on SK-OV-3 [10], 47.6%; with PC-3 [13] it was more than 100%; with ASPC1 [15], more than 100%; with A549 [16], 93.1%. Moreover, the inhibition of growth at 20 µM with HT-29 [19] stood at 55.2%.

Regarding `Cc1nc2ccc(NC(=O)Nc3ccccc3)cc2nc1C`, the “growth inhibition (GI)” value with U2OS [2], with MDA-MB-231 [9], with SK-OV-3 [10], with PC-3 [13], in the assay with ASPC1 [15] and in the assay on A549 [16] was “inactive” in each case. The “growth inhibition (GI)” value in the assay with HT-29 [19] was “inactive”.

Consider `O=C(Nc1ccc(F)cc1)Nc1ccc2nc(-c3ccco3)c(-c3ccco3)nc2c1`, for which the inhibition of growth at 20 µM in the assay with U2OS [2] is 55.6%; in the assay with MDA-MB-231 [9] it was 38.4%; in the assay on PC-3 [13], 90.7%; with ASPC1 [15] it was more than 100%; in the assay on A549 [16] it was more than 100%; in the assay on HT-29 [19], 74.2%. For the same compound, in the assay on SK-OV-3 [10], the “growth inhibition (GI)” value is “inactive”.

Turning to `Cc1ccc(S(=O)(=O)N(c2ccc3nc(-c4ccco4)c(-c4ccco4)nc3c2)S(=O)(=O)c2ccc(C)cc2)cc1`, the “growth inhibition (GI)” value in the assay with U2OS [2], in the assay on MDA-MB-231 [9], in the assay with SK-OV-3 [10], in the assay with PC-3 [13], with ASPC1 [15] and with A549 [16] was “inactive” throughout. Further, the “growth inhibition (GI)” value in the assay on HT-29 [19] is “inactive”.

`O=C(Nc1ccc2nc(-c3ccco3)c(-c3ccco3)nc2c1)N1CCOCC1`: the “growth inhibition (GI)” value in the assay on U2OS [2], in the assay with SK-OV-3 [10] and in the assay with ASPC1 [15] was “inactive” in each case. Also, the inhibition of growth at 20 µM with MDA-MB-231 [9] was determined as 10.9%; with PC-3 [13], 48.9%; with A549 [16], 39.7%; with HT-29 [19], 19.4%.

In the case of `Cc1ccc(S(=O)(=O)N(c2ccc3nc(-c4cccs4)c(-c4cccs4)nc3c2)S(=O)(=O)c2ccc(C)cc2)cc1`, the “growth inhibition (GI)” value in the assay with U2OS [2], in the assay with MDA-MB-231 [9], in the assay with SK-OV-3 [10], with PC-3 [13], in the assay with ASPC1 [15] and in the assay with A549 [16] was “inactive” in each case. Moreover, the “growth inhibition (GI)” value with HT-29 [19] was “inactive”.

Turning to `O=C(Nc1ccc(-c2ccccc2)cc1)Nc1ccc2nc(-c3ccco3)c(-c3ccco3)nc2c1`, the inhibition of growth at 20 µM in the assay with U2OS [2] stood at 46.9%; in the assay with MDA-MB-231 [9] it was 50.2%; in the assay with PC-3 [13], 88.5%; in the assay with A549 [16] it was 13.8%; in the assay on HT-29 [19], 72.4%. Moreover, the “growth inhibition (GI)” value in the assay with SK-OV-3 [10] and with ASPC1 [15] was “inactive” in each case.
